Published values gathered from unrelated publications.
Each line is one published result; the experiments were not run side by side.
Target: Dual specificity protein kinase CLK2 (CLK2, Homo sapiens, UniProt P49760)

O=c1[nH]c2ccccc2n1C1CCN(Cc2ccc(-c3[nH]c4cc5ncnc5cc4nc3-c3ccccc3)cc2)CC1  remaining signal (cell-free assay; 0.5 µM): 114%
C#Cc1n[nH]c2c(-c3cn([C@@H](C)c4ccccn4)c(=O)[nH]c3=O)cc(F)cc12  inhibition (enzyme activity; inhibitor; 0.1 µM): 7.4%
N#CC1(c2ccccn2)CCN(Cc2cc(C(=O)O)c(=O)n3ccccc23)CC1  remaining binding (cell-free assay; competition with immobilised ligand; 1 µM): 100%
Cn1cc(-c2cc(F)cc(N3CCn4c(cc5c4CCCC5)C3=O)c2CO)cc(Nc2ccc(N3CCN(C4COC4)CC3)cn2)c1=O  inhibition (enzyme activity; inhibitor; 0.1 µM): 7%
Cc1nn(C)cc1-c1nc2c(N3CCN(Cc4ccc(Cl)cc4)CC3)c(Cl)cnc2[nH]1  remaining binding (binding; competition with immobilised ligand; 1 µM): 77%
COc1ncccc1-c1cnn2ccc(N3CCN(C(=O)OC(C)C)CC3)nc12  remaining binding (binding; competition with immobilised ligand; 1 µM): 100%
CC(C)(C)c1cc(C=C(C#N)C#N)cc(Br)c1O  remaining activity (enzyme activity; inhibitor; 0.5 µM): 104%
Nc1ncc(-c2nc(N3CCOCC3)nc(N3CCOCC3)n2)c(C(F)F)n1  remaining binding (binding; competition with immobilised ligand; 10 µM): 41%
Cn1cc(-c2cccc(N3CCc4c(sc5c4CC(C)(C)C5)C3=O)c2CO)cc(Nc2ccncn2)c1=O  inhibition (enzyme activity; inhibitor; 1 µM): 4%
Cn1cncc1[C@@](O)(COc1ccc(C#N)cc1-c1ccc(OC(F)(F)F)cc1)c1ccc(C#N)cc1  remaining binding (cell-free assay; competition with immobilised ligand; 1 µM): 90%
COc1cc(Nc2ncc(F)c(Nc3ccc4c(n3)NC(=O)C(C)(C)O4)n2)cc(OC)c1OC  inhibition (binding; competition with immobilised ligand; 10 µM): 84%
